The test system of test [1] is MDA-MB-435 (Homo sapiens). Nature of the test: Antitumor activity against human MDA-MB-435 cells xenografted in NCR/NU NU mouse assessed as tumor volume measured on day 35 initially dosed at 1.5 mg/kg, ip qd x 3/5 days schedule. Particulars: route intraperitoneal. In general terms: Xenograft models place foreign cells or tissue in a host animal.
The test system of test [2] is MDA-MB-435 (Homo sapiens). Briefly: Antitumor activity against human MDA-MB-435 cells xenografted in NCR/NU NU mouse assessed as tumor volume measured on day 28 initially dosed at 1.5 mg/kg, ip qd x 3/5 days schedule. Particulars: route intraperitoneal.
Test [3] is described as follows: Cytotoxicity against human KB3-1 cells after MTT assay. Particulars: KB 3-1. Format: functional, cell-based. A digest of the protocol: (§1)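 IC50 after continuous 4-day exposure to varying drug concentrations, with MTT read at the end of day 4. A drug-free control was included. At least two runs, each in six replicate wells.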
Background: Tetrazolium assays rely on reduction of a dye to a coloured formazan, in cell work by metabolically active cells.

Test [4] is described as follows: Cytotoxicity against multidrug resistant human KBH5.0 cells overexpressing BCRP after MTT assay. Format: functional, cell-based. Particulars: KBH5.0 cell. The procedure, abridged:
as §1

Test [5] deals with MDA-MB-435 (Homo sapiens). Nature of the test: Antitumor activity against human MDA-MB-435 cells xenografted in NCR/NU NU mouse assessed as tumor volume measured on day 21 initially dosed at 1.5 mg/kg, ip qd x 3/5 days schedule. Particulars: route intraperitoneal.
Test [6] addresses T1, DNA topoisomerase 1 (Homo sapiens) (UniProt P11387).
T1 sequence (whole entry): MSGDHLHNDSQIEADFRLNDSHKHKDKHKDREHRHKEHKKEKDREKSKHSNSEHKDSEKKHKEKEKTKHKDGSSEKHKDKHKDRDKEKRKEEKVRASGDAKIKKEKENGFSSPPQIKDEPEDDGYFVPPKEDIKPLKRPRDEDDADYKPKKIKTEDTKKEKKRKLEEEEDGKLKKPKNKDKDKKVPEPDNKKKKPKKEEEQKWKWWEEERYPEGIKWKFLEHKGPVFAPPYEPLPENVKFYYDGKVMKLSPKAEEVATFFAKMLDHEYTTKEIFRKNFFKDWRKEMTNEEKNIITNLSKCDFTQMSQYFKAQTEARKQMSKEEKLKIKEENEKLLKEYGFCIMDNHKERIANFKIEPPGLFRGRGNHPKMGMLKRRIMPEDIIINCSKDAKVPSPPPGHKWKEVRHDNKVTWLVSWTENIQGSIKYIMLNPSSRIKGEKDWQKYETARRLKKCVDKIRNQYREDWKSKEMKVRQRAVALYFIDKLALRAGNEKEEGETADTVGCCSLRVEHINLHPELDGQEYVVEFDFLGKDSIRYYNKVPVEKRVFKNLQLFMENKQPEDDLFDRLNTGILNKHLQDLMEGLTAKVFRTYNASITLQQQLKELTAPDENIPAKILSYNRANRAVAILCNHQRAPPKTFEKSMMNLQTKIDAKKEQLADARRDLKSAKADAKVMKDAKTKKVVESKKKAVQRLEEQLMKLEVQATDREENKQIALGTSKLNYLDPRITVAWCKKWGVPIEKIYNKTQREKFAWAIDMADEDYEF
Briefly: Inhibition of human topoisomerase 1 mediated DNA cleavage assessed as effective drug concentration causing 10% YepG plasmid cleavage relative to camptothecin. Particulars: in the assay text read “relative to topotecan” for “relative to camptothecin”. A digest of the protocol:
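Stopped with SDS and proteinase K, 1 h at 37 °C. Alkali-denatured with NaOH/EDTA/sucrose/bromophenol blue, then run on neutral agarose gel.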

Test [7] in a line: Cytotoxicity against camptothecin-resistant human CPT-K5 cells after MTT assay. Type of test: functional, cell-based. The procedure, abridged: (§2)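 Suspension cultures at 37 °C, 5% CO2, in RPMI with 10% heat-inactivated FBS, 2 mM L-glutamine, penicillin and streptomycin. Continuous 4-day exposure to a range of drug concentrations, then MTT read-out to give IC50. Drug-free control included. At least two runs, six replicate wells each.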

A short description of test [8]: Cytotoxicity against multidrug resistant human KBV-1 cells overexpressing MDR1 after MTT assay. Format: functional, cell-based. Particulars: KB-V1. A digest of the protocol: as §1
The subject of the next test is MDA-MB-435 (human). Nature of the test: Antitumor activity against human MDA-MB-435 cells xenografted in NCR/NU NU mouse assessed as tumor volume measured on day 7 initially dosed at 1.5 mg/kg, ip qd x 3/5 days schedule. Particulars: route intraperitoneal.
Test [9] has as its system MDA-MB-435 (Homo sapiens). Nature of the test: Antitumor activity against human MDA-MB-435 cells xenografted in NCR/NU NU mouse assessed as tumor volume measured on day 42 initially dosed at 1.5 mg/kg, ip qd x 3/5 days schedule. Particulars: route intraperitoneal.
Test [10] can be described thus: Cytotoxicity against human RPMI8402 cells after MTT assay. Particulars: RPMI 8402. Format: functional, cell-based. A digest of the protocol:
as §2

Test [11] in a line: Cytotoxicity against camptothecin-resistant and TOP1 deficient mouse P388/CPT45 cells after MTT assay. Particulars: P388CPT45. Type of test: functional, cell-based. A digest of the protocol:
as §2

In test [12] the test system is MDA-MB-435 (Homo sapiens). Nature of the test: Antitumor activity against human MDA-MB-435 cells xenografted in NCR/NU NU mouse assessed as tumor volume measured on day 49 initially dosed at 1.5 mg/kg, ip qd x 3/5 days schedule. Particulars: route intraperitoneal.
Test [13] relates to MDA-MB-435 (Homo sapiens). Briefly: Antitumor activity against human MDA-MB-435 cells xenografted in NCR/NU NU mouse assessed as tumor volume measured on day 14 initially dosed at 1.5 mg/kg, ip qd x 3/5 days schedule. Particulars: route intraperitoneal.

Broadly, the IC50 is the concentration at which inhibition is half-maximal. Regarding `COc1cc2c(=O)n(CCN(C)C)c3c4cc5c(cc4ncc3c2cc1OC)OCO5`, the Activity in test [1] was 175 mm³; in [2], 158 mm³; in test [5] it was 145 mm³; in [6] it was 0.3; with MDA-MB-435 (human), 120 mm3; in test [9], 189 mm³. Besides, the Activity is 242 mm3 in test [12] and 123 mm³ in test [13]. For the same compound, the IC50 in [3] is 5 nM; in [4], 6 nM; in test [7], 900 nM; in test [8], 5 nM; in test [10], 2 nM; in [11], 230 nM.

The values above are taken from ChEMBL document CHEMBL1142488, “Synthesis of N-substituted 5-[2-(N-alkylamino)ethyl]dibenzo[c,h][1,6]naphthyridines as novel topoisomerase I-targeting antitumor agents” (Bioorg Med Chem, 2008).
